Results taken from article PMC11474258 (RSC Advances, 2024).
Values after ≈ are worked out from the molar mass of the structure shown. Values belong to the compound of their own block, whether it stands above or below them.

Tests used:
[1] = concentrations up to 5 mM; cited from earlier work
[2] = tested on: A549 cells; assay: MTT cell viability assay; type: cell-based; details: 18 h, triplicates, CX4 alone up to 200 μM
How it was run: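 A549 cells were grown in DMEM/F12 with 10% heat-inactivated FBS and 1% penicillin/streptomycin at 37 °C, 5% CO2. They were seeded at 1×10^4 cells/well and exposed in triplicate for 18 h to a range of test compound concentrations, alone or complexed with peptide. CX4 was at most 4 mM in complexes. MTT absorbance was read at 570 nm and reported as mean ± standard error, with Tukey test (P < 0.05).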

[3] = Solubility of curcumin; type: physicochemical; details: in the presence of FAM-Y4R4; absorption peak at 425 nm, curcumin standard curve
[4] = Overall binding constant of curcumin; details: average of fluorescence (tyrosine) and UV-vis (phenol) titration
[5] = cited from earlier work
[6] = UV-vis titration of curcumin with phenol; type: binding; details: isotherm at 430 nm, 1:1 model, non-linear regression
How it was run: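 Curcumin was spectroscopically titrated with phenol, which stands in for the tyrosine side chain. The binding isotherm was plotted from absorbance at 430 nm. Ka was fitted by nonlinear regression to a one-host-to-one-guest binding model.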

[7] = Spectral titration of phenol with guanidine HCl; details: calculated from the binding isotherm of phenol with guanidine HCl

Structure (SMILES): O=S(=O)(O)c1cc2c(O)c(c1)Cc1cc(S(=O)(=O)O)cc(c1O)Cc1cc(S(=O)(=O)O)cc(c1O)Cc1cc(S(=O)(=O)O)cc(c1O)C2 [CX4, p-sulfonatocalix[4]arene]
- hemolytic toxicity [1]: no hemolytic toxicity
- maximum decrease in cell viability [2]: ≤ 22%

- solubility of curcumin when bound to the tyrosines of FAM-Y4R4 [3]: 0.4 µM
- overall binding constant Ka (average of the two values) [4]: 2.38e+06 M⁻¹
Structure (SMILES): COc1cc(/C=C/C(=O)CC(=O)/C=C/c2ccc(O)c(OC)c2)ccc1O [curcumin]
- solubility in water [5]: 0.03 µM (≈ 0.0111 µg/mL)
- Ka of curcumin to phenol [6]: 4.6e+06 M⁻¹

- binding energy [7]: 8.13 kcal/mol
Structure (SMILES): Cl.N=C(N)N [guanidine HCl]
